Several values for one entry are separate records, joined by “and”; a condition that tells them apart may be missing. Equal values may be shown once.
Test system: Fibroblast
Experiment: Multiplex assay against human fibroblast
Type: toxicity, cell-based
Method in brief: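 Live cells carried four stains from seeding: Hoechst33342, BioTracker Green Microtubule Cytoskeleton Dye, MitoTracker Red and Annexin V Alexa Fluor 680. They were imaged on a CQ1 microscope at 37°C and 5% CO2 after compound addition. Using CellPathfinder machine-learning gating, cells were split into Hoechst high-intensity objects or normal cells, normal cells into healthy, pyknosed or fragmented nuclei, and pyknosed cells into mitotic or apoptotic; tubulin, mitochondrial-mass and membrane-permeability phenotypes are per cents of healthy-nucleus cells.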

[1] = 12 h, 1 µM, compound concentration 1 uM
[2] = 12 h, 10 µM, compound concentration 10 uM
[3] = 24 h, 1 µM, compound concentration 1 uM
[4] = 24 h, 10 µM, compound concentration 10 uM
[5] = 48 h, 1 µM, compound concentration 1 uM
[6] = 48 h, 10 µM, compound concentration 10 uM

Compound: CN1CCN(c2cc(-c3ccccc3)nc(N)n2)CC1
- Population Apoptotic (%) [1]: 47% and 37%
- Population Fragmented Nuclei (%) [1]: 15% and 28%
- Population Healthy Nuclei (%) [1]: 68% and 45%
- Population Hoechst High Intensity Objects (%) [1]: 2% and 5%
- Population Membrane Permeable-Phenotype (%) [1]: 1% and 11%
- Population Mitochondria Different-Phenotype (%) [1]: 10% and 11%
- Population Mitotic Cells (%) [1]: 52% and 62%
- Population Normal (%) [1]: 97% and 94%
- Population Pyknosed Nuclei (%) [1]: 15% and 26%
- Population Tubulin-Different-Phenotype (%) [1]: 25% and 66%
- Total Cell Count [1]: 135 and 97
- Population Apoptotic (%) [2]: 48% and 36%
- Population Fragmented Nuclei (%) [2]: 16% and 40%
- Population Healthy Nuclei (%) [2]: 67% and 36%
- Population Hoechst High Intensity Objects (%) [2]: 2% and 7%
- Population Membrane Permeable-Phenotype (%) [2]: 0% and 10%
- Population Mitochondria Different-Phenotype (%) [2]: 6% and 12%
- Population Mitotic Cells (%) [2]: 51% and 64%
- Population Normal (%) [2]: 97% and 92%
- Population Pyknosed Nuclei (%) [2]: 15% and 22%
- Population Tubulin-Different-Phenotype (%) [2]: 44% and 67%
- Total Cell Count [2]: 216 and 118
- Population Apoptotic (%) [3]: 75% and 47%
- Population Fragmented Nuclei (%) [3]: 17% and 36%
- Population Healthy Nuclei (%) [3]: 65% and 44%
- Population Hoechst High Intensity Objects (%) [3]: 2%
- Population Membrane Permeable-Phenotype (%) [3]: 1% and 8%
- Population Mitochondria Different-Phenotype (%) [3]: 3% and 8%
- Population Mitotic Cells (%) [3]: 25% and 52%
- Population Normal (%) [3]: 97%
- Population Pyknosed Nuclei (%) [3]: 16% and 18%
- Population Tubulin-Different-Phenotype (%) [3]: 19% and 50%
- Total Cell Count [3]: 145 and 106
- Population Apoptotic (%) [4]: 41% and 29%
- Population Fragmented Nuclei (%) [4]: 12% and 33%
- Population Healthy Nuclei (%) [4]: 70% and 43%
- Population Hoechst High Intensity Objects (%) [4]: 2%
- Population Membrane Permeable-Phenotype (%) [4]: 1% and 4%
- Population Mitochondria Different-Phenotype (%) [4]: 6%
- Population Mitotic Cells (%) [4]: 58% and 70%
- Population Normal (%) [4]: 97%
- Population Pyknosed Nuclei (%) [4]: 17% and 23%
- Population Tubulin-Different-Phenotype (%) [4]: 41% and 64%
- Total Cell Count [4]: 213 and 107
- Population Apoptotic (%) [5]: 70% and 50%
- Population Fragmented Nuclei (%) [5]: 22% and 36%
- Population Healthy Nuclei (%) [5]: 62% and 49%
- Population Hoechst High Intensity Objects (%) [5]: 2% and 3%
- Population Membrane Permeable-Phenotype (%) [5]: 0% and 2%
- Population Mitochondria Different-Phenotype (%) [5]: 2% and 6%
- Population Mitotic Cells (%) [5]: 30% and 50%
- Population Normal (%) [5]: 97% and 96%
- Population Pyknosed Nuclei (%) [5]: 15% and 14%
- Population Tubulin-Different-Phenotype (%) [5]: 20% and 54%
- Total Cell Count [5]: 137 and 101
- Population Apoptotic (%) [6]: 40% and 66%
- Population Fragmented Nuclei (%) [6]: 26% and 50%
- Population Healthy Nuclei (%) [6]: 58% and 39%
- Population Hoechst High Intensity Objects (%) [6]: 3%
- Population Membrane Permeable-Phenotype (%) [6]: 0% and 9%
- Population Mitochondria Different-Phenotype (%) [6]: 0% and 9%
- Population Mitotic Cells (%) [6]: 59% and 33%
- Population Normal (%) [6]: 96%
- Population Pyknosed Nuclei (%) [6]: 14% and 10%
- Population Tubulin-Different-Phenotype (%) [6]: 31% and 60%
- Total Cell Count [6]: 227 and 114

Compound: CC(=O)O[C@H]1C(=O)[C@@]2(C)[C@H]([C@H](OC(=O)c3ccccc3)[C@]3(O)C[C@H](OC(=O)[C@H](O)[C@@H](NC(=O)c4ccccc4)c4ccccc4)C(C)=C1C3(C)C)[C@]1(OC(C)=O)CO[C@@H]1C[C@@H]2O [PACLITAXEL]
- Population Apoptotic (%) [2]: 65% and 39%
- Population Fragmented Nuclei (%) [2]: 19% and 34%
- Population Healthy Nuclei (%) [2]: 63% and 39%
- Population Hoechst High Intensity Objects (%) [2]: 5% and 1%
- Population Membrane Permeable-Phenotype (%) [2]: 0% and 6%
- Population Mitochondria Different-Phenotype (%) [2]: 10% and 13%
- Population Mitotic Cells (%) [2]: 34% and 60%
- Population Normal (%) [2]: 94% and 98%
- Population Pyknosed Nuclei (%) [2]: 16% and 25%
- Population Tubulin-Different-Phenotype (%) [2]: 17% and 44%
- Total Cell Count [2]: 167 and 111
- Population Apoptotic (%) [4]: 70% and 30%
- Population Fragmented Nuclei (%) [4]: 19% and 36%
- Population Healthy Nuclei (%) [4]: 63% and 45%
- Population Hoechst High Intensity Objects (%) [4]: 1% and 2%
- Population Membrane Permeable-Phenotype (%) [4]: 0% and 6%
- Population Mitochondria Different-Phenotype (%) [4]: 9% and 10%
- Population Mitotic Cells (%) [4]: 29% and 70%
- Population Normal (%) [4]: 98% and 97%
- Population Pyknosed Nuclei (%) [4]: 16% and 18%
- Total Cell Count [4]: 164 and 114
- Population Apoptotic (%) [6]: 76% and 54%
- Population Fragmented Nuclei (%) [6]: 31% and 48%
- Population Healthy Nuclei (%) [6]: 50% and 42%
- Population Hoechst High Intensity Objects (%) [6]: 4% and 0%
- Population Membrane Permeable-Phenotype (%) [6]: 0% and 3%
- Population Mitochondria Different-Phenotype (%) [6]: 16% and 9%
- Population Mitotic Cells (%) [6]: 23% and 45%
- Population Normal (%) [6]: 95% and 100%
- Population Pyknosed Nuclei (%) [6]: 17% and 8%
- Population Tubulin-Different-Phenotype (%) [6]: 20% and 40%
- Total Cell Count [6]: 177 and 129

Compound: Cc1[nH]nc2ccc(-c3cncc(OCC(N)Cc4c[nH]c5ccccc45)c3)cc12 (configuration not stated)
- Population Apoptotic (%) [1]: 18.11% and 24.66%
- Population Fragmented Nuclei (%) [1]: 16.11% and 10.36%
- Population Healthy Nuclei (%) [1]: 41.28% and 56.76%
- Population Hoechst High Intensity Objects (%) [1]: 0%
- Population Membrane Permeable-Phenotype (%) [1]: 3.25% and 3.97%
- Population Mitochondria Different-Phenotype (%) [1]: 17.07% and 15.08%
- Population Mitotic Cells (%) [1]: 81.89% and 75.34%
- Population Normal (%) [1]: 100%
- Population Pyknosed Nuclei (%) [1]: 42.62% and 32.88%
- Population Tubulin-Different-Phenotype (%) [1]: 23.58% and 29.37%
- Total Cell Count [1]: 298 and 222
- Population Apoptotic (%) [2]: 73.46% and 80.82%
- Population Fragmented Nuclei (%) [2]: 20.65% and 12.77%
- Population Healthy Nuclei (%) [2]: 11.29% and 2.66%
- Population Hoechst High Intensity Objects (%) [2]: 0% and 0.27%
- Population Membrane Permeable-Phenotype (%) [2]: 2.86% and 10%
- Population Mitochondria Different-Phenotype (%) [2]: 5.71% and 10%
- Population Mitotic Cells (%) [2]: 26.54% and 19.18%
- Population Normal (%) [2]: 100% and 99.73%
- Population Pyknosed Nuclei (%) [2]: 68.06% and 84.57%
- Population Tubulin-Different-Phenotype (%) [2]: 22.86% and 10%
- Total Cell Count [2]: 310 and 377
- Population Apoptotic (%) [3]: 27.83% and 30.77%
- Population Fragmented Nuclei (%) [3]: 13.42% and 3.92%
- Population Healthy Nuclei (%) [3]: 47.99% and 64.22%
- Population Hoechst High Intensity Objects (%) [3]: 0%
- Population Membrane Permeable-Phenotype (%) [3]: 0.7% and 2.29%
- Population Mitochondria Different-Phenotype (%) [3]: 10.49% and 14.5%
- Population Mitotic Cells (%) [3]: 72.17% and 69.23%
- Population Normal (%) [3]: 100%
- Population Pyknosed Nuclei (%) [3]: 38.59% and 31.86%
- Population Tubulin-Different-Phenotype (%) [3]: 18.88% and 22.14%
- Total Cell Count [3]: 298 and 204
- Population Apoptotic (%) [4]: 65.94% and 93.38%
- Population Fragmented Nuclei (%) [4]: 25.98% and 13.12%
- Population Healthy Nuclei (%) [4]: 19.69% and 18.55%
- Population Hoechst High Intensity Objects (%) [4]: 0%
- Population Membrane Permeable-Phenotype (%) [4]: 10% and 14.63%
- Population Mitochondria Different-Phenotype (%) [4]: 6% and 7.32%
- Population Normal (%) [4]: 100%
- Population Pyknosed Nuclei (%) [4]: 54.33% and 68.33%
- Population Tubulin-Different-Phenotype (%) [4]: 24% and 48.78%
- Total Cell Count [4]: 254 and 221
- Population Apoptotic (%) [5]: 32.98% and 38.18%
- Population Fragmented Nuclei (%) [5]: 11.28% and 7.22%
- Population Healthy Nuclei (%) [5]: 53.38% and 64.43%
- Population Hoechst High Intensity Objects (%) [5]: 0%
- Population Membrane Permeable-Phenotype (%) [5]: 0% and 3.2%
- Population Mitochondria Different-Phenotype (%) [5]: 17.61% and 10.4%
- Population Mitotic Cells (%) [5]: 67.02% and 61.82%
- Population Normal (%) [5]: 100%
- Population Pyknosed Nuclei (%) [5]: 35.34% and 28.35%
- Population Tubulin-Different-Phenotype (%) [5]: 13.38% and 9.6%
- Total Cell Count [5]: 266 and 194
- Population Apoptotic (%) [6]: 40.43% and 95.45%
- Population Fragmented Nuclei (%) [6]: 31.02% and 56.65%
- Population Healthy Nuclei (%) [6]: 47.22% and 30.64%
- Population Hoechst High Intensity Objects (%) [6]: 0%
- Population Membrane Permeable-Phenotype (%) [6]: 5.88% and 11.32%
- Population Mitochondria Different-Phenotype (%) [6]: 31.37% and 37.74%
- Population Normal (%) [6]: 100%
- Population Pyknosed Nuclei (%) [6]: 21.76% and 12.72%
- Population Tubulin-Different-Phenotype (%) [6]: 35.29% and 66.04%
- Total Cell Count [6]: 216 and 173

Source: ChEMBL document CHEMBL5724801, “EUbOPEN Chemogenomics Library - Multiplex” (2024)
